{"source": "ChEMBL document CHEMBL5653631", "about": "“A Potent and Selective ULK1 Inhibitor Suppresses Autophagy and Sensitizes Cancer Cells to Nutrient Stress” (iScience, 2018)", "key": {"[1]": {"target": "3-phosphoinositide-dependent protein kinase 1 (Homo sapiens) (UniProt O15530)", "sequence (O15530 whole entry, looked up)": "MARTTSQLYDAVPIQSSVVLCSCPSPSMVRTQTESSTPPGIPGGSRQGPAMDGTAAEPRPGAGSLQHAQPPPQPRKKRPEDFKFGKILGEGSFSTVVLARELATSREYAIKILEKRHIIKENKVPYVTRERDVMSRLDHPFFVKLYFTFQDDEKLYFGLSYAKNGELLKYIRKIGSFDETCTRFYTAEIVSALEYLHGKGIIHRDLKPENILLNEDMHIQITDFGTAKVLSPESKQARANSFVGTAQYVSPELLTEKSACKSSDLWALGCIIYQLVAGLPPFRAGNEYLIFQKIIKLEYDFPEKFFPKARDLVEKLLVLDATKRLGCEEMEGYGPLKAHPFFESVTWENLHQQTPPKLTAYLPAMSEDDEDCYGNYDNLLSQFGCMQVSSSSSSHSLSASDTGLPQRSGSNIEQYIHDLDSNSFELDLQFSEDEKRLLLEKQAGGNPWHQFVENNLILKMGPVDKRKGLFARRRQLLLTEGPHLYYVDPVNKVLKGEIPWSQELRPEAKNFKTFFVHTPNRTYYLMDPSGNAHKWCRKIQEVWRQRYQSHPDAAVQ", "test": "Inhibition of human recombinant PDK1 at 40 nM in presence of ATP by radiometric assay relative to control"}, "[2]": {"target": "T1, Serine/threonine-protein kinase NLK (Homo sapiens) (UniProt Q9UBE8)", "T1 sequence (whole entry)": "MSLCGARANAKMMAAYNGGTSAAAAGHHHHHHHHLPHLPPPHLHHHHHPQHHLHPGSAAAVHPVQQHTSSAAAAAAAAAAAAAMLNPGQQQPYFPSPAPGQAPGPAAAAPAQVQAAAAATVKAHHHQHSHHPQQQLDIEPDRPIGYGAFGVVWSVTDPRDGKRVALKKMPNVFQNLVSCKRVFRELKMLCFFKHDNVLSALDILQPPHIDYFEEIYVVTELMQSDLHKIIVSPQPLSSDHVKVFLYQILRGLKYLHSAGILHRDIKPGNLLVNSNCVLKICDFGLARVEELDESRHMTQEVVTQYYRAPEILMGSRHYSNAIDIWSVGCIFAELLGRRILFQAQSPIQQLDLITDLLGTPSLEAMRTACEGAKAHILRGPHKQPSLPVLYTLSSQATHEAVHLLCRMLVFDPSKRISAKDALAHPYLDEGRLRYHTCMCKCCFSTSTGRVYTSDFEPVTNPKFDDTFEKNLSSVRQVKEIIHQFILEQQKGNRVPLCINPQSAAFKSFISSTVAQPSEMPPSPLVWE", "test": "Inhibition of human recombinant NLK at 40 nM in presence of ATP by radiometric assay relative to control"}, "[3]": {"target": "RAC-alpha serine/threonine-protein kinase (Homo sapiens) (UniProt P31749)", "sequence (P31749 whole entry)": "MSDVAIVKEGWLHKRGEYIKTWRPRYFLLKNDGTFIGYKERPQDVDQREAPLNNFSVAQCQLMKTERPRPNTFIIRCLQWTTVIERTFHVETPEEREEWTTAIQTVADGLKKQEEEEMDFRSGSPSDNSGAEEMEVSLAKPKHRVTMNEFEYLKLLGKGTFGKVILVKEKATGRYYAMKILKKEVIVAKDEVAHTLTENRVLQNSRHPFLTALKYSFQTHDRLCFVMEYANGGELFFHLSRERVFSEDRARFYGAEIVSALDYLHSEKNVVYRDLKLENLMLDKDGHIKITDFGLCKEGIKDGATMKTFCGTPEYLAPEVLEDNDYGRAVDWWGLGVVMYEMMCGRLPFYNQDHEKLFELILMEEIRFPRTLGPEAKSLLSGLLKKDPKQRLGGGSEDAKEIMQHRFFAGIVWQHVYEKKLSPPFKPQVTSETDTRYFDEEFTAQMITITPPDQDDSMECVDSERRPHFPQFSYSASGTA", "test": "Inhibition of human recombinant AKT1 at 40 nM related to control ULK1", "how_it_was_run": "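Radiometric activity assays in a panel of 327 human recombinant kinases, each run in duplicate at one inhibitor concentration. Activity remaining is expressed as percent of vehicle control, and percent inhibition is calculated as 100% minus percent activity remaining.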"}, "[4]": {"target": "T2, Serine/threonine-protein kinase Chk1 (Homo sapiens) (UniProt O14757)", "T2 sequence (whole entry)": "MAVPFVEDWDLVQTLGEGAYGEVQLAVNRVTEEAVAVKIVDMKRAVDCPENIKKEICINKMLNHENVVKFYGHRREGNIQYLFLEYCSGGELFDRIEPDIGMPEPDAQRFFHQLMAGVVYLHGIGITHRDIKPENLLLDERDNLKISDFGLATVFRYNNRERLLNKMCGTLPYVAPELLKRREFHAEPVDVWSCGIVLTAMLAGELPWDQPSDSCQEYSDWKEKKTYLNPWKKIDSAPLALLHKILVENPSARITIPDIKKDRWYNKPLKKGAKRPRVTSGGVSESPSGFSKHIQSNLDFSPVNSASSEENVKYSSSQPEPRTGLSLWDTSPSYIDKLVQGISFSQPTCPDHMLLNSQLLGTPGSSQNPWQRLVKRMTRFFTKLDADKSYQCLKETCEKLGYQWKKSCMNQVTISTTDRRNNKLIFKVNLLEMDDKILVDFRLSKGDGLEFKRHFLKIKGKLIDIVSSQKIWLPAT", "test": "Inhibition of human recombinant CHK1 at 500 nM in presence of ATP by radiometric assay relative to control"}, "[5]": {"target": "Cyclin-dependent kinase 5 (Homo sapiens) (UniProt Q00535)", "sequence (Q00535 whole entry, looked up)": "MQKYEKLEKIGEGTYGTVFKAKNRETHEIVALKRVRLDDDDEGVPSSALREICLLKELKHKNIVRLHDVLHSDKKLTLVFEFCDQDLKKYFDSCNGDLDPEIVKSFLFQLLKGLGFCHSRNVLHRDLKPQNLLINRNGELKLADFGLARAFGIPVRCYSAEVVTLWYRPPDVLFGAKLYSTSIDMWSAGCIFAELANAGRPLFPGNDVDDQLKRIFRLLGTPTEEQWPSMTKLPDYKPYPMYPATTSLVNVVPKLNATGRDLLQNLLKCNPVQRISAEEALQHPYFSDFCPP", "test": "Inhibition of human recombinant CDK5 at 500 nM in presence of ATP by radiometric assay relative to control"}, "[6]": {"target": "Dual specificity protein kinase CLK1 (Homo sapiens) (UniProt P49759)", "sequence (P49759 whole entry, looked up)": "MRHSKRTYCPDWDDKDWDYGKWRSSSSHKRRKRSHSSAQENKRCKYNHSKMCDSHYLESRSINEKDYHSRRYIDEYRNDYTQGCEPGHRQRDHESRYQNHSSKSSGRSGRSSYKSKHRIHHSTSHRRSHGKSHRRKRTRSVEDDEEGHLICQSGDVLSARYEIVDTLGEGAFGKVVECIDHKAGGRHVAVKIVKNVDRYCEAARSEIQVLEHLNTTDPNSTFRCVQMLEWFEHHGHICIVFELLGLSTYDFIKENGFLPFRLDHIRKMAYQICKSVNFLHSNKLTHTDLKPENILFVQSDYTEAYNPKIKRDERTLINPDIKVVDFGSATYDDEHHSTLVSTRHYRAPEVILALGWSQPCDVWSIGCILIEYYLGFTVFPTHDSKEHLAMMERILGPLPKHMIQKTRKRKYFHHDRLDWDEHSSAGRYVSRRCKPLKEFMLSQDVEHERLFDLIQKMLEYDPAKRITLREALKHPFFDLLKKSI", "test": "Inhibition of human recombinant CLK1 at 500 nM in presence of ATP by radiometric assay relative to control"}, "[7]": {"target": "Vascular endothelial growth factor receptor 2 (Homo sapiens) (UniProt P35968)", "test": "Inhibition of human recombinant KDR at 500 nM in presence of ATP by radiometric assay relative to control"}, "[8]": {"target": "[Pyruvate dehydrogenase (acetyl-transferring)] kinase isozyme 4, mitochondrial (Homo sapiens) (UniProt Q16654)", "sequence (Q16654 whole entry, looked up)": "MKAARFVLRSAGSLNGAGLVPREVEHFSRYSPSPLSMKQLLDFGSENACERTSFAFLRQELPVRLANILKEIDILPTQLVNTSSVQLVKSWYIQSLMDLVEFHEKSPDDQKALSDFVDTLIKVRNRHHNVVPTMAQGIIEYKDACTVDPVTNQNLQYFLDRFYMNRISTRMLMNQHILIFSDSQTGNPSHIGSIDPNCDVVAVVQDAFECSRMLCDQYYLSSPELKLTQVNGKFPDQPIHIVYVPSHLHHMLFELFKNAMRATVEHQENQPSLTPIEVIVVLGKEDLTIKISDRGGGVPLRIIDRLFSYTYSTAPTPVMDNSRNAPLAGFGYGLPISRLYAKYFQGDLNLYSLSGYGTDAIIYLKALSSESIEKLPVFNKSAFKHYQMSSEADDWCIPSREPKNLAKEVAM", "test": "Inhibition of human recombinant PDHK4 at 500 nM in presence of ATP by radiometric assay relative to control"}, "[9]": {"target": "Casein kinase II subunit alpha (Homo sapiens) (UniProt P68400)", "sequence (P68400 whole entry, looked up)": "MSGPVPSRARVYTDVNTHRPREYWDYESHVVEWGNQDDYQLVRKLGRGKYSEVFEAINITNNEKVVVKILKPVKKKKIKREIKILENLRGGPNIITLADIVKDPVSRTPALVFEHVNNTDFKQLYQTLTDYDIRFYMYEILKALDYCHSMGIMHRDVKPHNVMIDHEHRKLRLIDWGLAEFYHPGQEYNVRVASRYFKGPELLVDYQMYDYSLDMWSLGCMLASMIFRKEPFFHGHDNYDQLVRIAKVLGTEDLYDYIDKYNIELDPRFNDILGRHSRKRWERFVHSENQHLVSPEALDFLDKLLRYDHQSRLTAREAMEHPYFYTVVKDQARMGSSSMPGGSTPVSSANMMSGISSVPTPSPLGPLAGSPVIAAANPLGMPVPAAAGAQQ", "test": "Inhibition of human recombinant CK2a1 at 500 nM in presence of ATP by radiometric assay relative to control"}, "[10]": {"target": "Dual specificity mitogen-activated protein kinase kinase 2 (Homo sapiens) (UniProt P36507)", "sequence (P36507 whole entry)": "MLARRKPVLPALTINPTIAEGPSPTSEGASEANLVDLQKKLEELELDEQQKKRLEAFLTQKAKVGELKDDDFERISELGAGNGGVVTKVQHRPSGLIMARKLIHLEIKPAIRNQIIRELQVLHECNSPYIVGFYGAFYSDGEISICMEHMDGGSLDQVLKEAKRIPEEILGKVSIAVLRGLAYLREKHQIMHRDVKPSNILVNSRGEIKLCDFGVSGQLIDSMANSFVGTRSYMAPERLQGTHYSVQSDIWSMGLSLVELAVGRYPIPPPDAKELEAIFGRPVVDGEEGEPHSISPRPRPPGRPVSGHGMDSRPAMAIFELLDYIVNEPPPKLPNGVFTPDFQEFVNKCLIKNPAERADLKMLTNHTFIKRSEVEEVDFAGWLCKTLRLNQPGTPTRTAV", "test": "Inhibition of human recombinant MAP2K2 at 15 nM related to control ULK1"}, "[11]": {"species_on_record": "Homo sapiens", "test": "Inhibition of human recombinant ABL at 15 nM in presence of ATP by radiometric assay relative to control", "how_it_was_run": "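Panel of 327 recombinant human kinases in radiometric activity assays, each screened in duplicate at a single inhibitor concentration; percent activity remaining relative to vehicle control, percent inhibition taken as 100 minus activity remaining.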"}, "[12]": {"target": "Serine/threonine-protein kinase MARK1 (Homo sapiens) (UniProt Q9P0L2)", "sequence (Q9P0L2 whole entry, looked up)": "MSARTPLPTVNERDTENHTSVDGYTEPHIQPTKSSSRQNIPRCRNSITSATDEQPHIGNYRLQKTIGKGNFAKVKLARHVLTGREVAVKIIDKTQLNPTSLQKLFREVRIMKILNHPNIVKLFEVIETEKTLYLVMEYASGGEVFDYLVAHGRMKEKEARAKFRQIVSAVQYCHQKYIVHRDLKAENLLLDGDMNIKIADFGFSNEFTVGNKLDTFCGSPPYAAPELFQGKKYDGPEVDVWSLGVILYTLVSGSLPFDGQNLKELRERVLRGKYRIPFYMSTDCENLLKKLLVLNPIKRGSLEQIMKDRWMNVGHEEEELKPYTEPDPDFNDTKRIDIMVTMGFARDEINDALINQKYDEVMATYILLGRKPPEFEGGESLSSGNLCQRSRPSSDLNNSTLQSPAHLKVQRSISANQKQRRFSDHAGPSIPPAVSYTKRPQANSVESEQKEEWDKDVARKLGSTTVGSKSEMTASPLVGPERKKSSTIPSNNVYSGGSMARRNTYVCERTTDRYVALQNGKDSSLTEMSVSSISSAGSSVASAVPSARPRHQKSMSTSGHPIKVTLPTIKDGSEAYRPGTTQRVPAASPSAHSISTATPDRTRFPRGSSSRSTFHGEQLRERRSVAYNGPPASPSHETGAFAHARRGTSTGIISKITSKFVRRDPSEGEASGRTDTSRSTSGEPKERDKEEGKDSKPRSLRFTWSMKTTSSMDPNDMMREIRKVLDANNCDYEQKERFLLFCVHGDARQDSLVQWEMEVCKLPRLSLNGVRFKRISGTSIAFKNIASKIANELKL", "test": "Inhibition of human recombinant MARK1 at 15 nM in presence of ATP by radiometric assay relative to control"}, "[13]": {"target": "Serine/threonine-protein kinase pim-1 (Homo sapiens) (UniProt P11309)", "sequence (P11309 whole entry, looked up)": "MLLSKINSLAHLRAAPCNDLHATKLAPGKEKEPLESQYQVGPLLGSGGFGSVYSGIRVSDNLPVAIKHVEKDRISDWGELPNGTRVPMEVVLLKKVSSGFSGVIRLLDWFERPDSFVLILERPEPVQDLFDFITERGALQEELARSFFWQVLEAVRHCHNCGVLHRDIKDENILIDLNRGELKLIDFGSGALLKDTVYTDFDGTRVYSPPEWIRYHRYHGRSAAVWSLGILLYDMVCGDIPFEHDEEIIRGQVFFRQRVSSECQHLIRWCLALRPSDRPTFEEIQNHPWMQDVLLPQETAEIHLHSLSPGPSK", "test": "Inhibition of human recombinant PIM1 at 15 nM in presence of ATP by radiometric assay relative to control"}}, "data": [{"molecule": "O=C(N[C@@H](C1CC1)C(F)(F)F)c1cc(-c2cnn3cc(-c4ccc(F)cc4)cnc23)cs1", "values": [{"measurement": "inhibition", "setting": "[1]", "value": 0, "unit": "%"}, {"measurement": "inhibition", "setting": "[2]", "value": 47, "unit": "%"}, {"measurement": "fold change (FC)", "setting": "[3]", "value": 0}]}, {"molecule": "CNC(=O)c1ccccc1Oc1nc(Nc2cc(OC)c(OC)c(OC)c2)ncc1Br", "values": [{"measurement": "inhibition", "setting": "[4]", "value": 4, "unit": "%"}, {"measurement": "inhibition", "setting": "[5]", "value": 57, "unit": "%"}, {"measurement": "inhibition", "setting": "[6]", "value": 5, "unit": "%"}, {"measurement": "inhibition", "setting": "[7]", "value": 0, "unit": "%"}, {"measurement": "inhibition", "setting": "[8]", "value": 5, "unit": "%"}, {"measurement": "inhibition", "setting": "[9]", "value": 14, "unit": "%"}]}, {"molecule": "CC(C)[C@H](NC(=O)c1cc(-c2cnn3cc(-c4ccc(OCCN5CCCCC5)cc4)cnc23)cs1)C(F)(F)F", "values": [{"measurement": "fold change (FC)", "setting": "[10]", "value": 0}, {"measurement": "inhibition", "setting": "[11]", "value": 82, "unit": "%"}, {"measurement": "inhibition", "setting": "[12]", "value": 54, "unit": "%"}, {"measurement": "inhibition", "setting": "[13]", "value": 14, "unit": "%"}]}]}
